Data on eight compounds can be found in ChEMBL document CHEMBL4725432, “Dethioacylation by Sirtuins 1-3: Considerations for Drug Design Using Mechanism-Based Sirtuin Inhibition” (ACS Med Chem Lett, 2020).

Active and inactive are the calls of the source. The rule behind the calls is not given here. Residues, ends and D or L forms follow the SMILES beside them. *: point of attachment. AMC = Cc1cc(=O)oc2cc(N*)ccc12; Butyryl = CCCC(=O)*

Usually half-life stands for how long it takes for the measured level to halve. Usually IC50 stands for the concentration needed to halve the response being measured. A word on the inhibition: it is the percentage by which the read-out fell short of the control.

The test system of the first series is HEK293. In words: Inhibition of deacetylation activity in HEK293 cell lysate incubated with substrate for 2 hrs at 50 uM measured after 90 mins by fluorescence assay. Conditions: Homo sapiens. The format is functional, subcellular. The essentials:
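Fluorogenic thioacyl or acyl lysine-AMC substrates incubated with fresh HEK293 cell lysate (~65 μg). Deacylation measured by fluorescence. Two independent experiments in duplicate, standard deviation.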
As to `CCC(=S)NCCCC[C@H](NC(=O)[C@H](CCCCN)NC(=O)[C@@H]1CCCN1C(=O)[C@H](CCC(N)=O)NC(C)=O)C(=O)Nc1ccc2c(C)cc(=O)oc2c1`, the outcome was Active.

As to `CC(=O)NCCCC[C@H](NC(=O)[C@H](CCCCN)NC(=O)[C@@H]1CCCN1C(=O)[C@H](CCC(N)=O)NC(C)=O)C(=O)Nc1ccc2c(C)cc(=O)oc2c1` (Ac-QPKK(Ac)-{AMC}), the result was Active.

Turning to `CCCC(=S)NCCCC[C@H](NC(=O)[C@H](CCCCN)NC(=O)[C@@H]1CCCN1C(=O)[C@H](CCC(N)=O)NC(C)=O)C(=O)Nc1ccc2c(C)cc(=O)oc2c1`, the outcome was Active.

As to `CCCC(=O)NCCCC[C@H](NC(=O)[C@H](CCCCN)NC(=O)[C@@H]1CCCN1C(=O)[C@H](CCC(N)=O)NC(C)=O)C(=O)Nc1ccc2c(C)cc(=O)oc2c1` (Ac-QPKK(Butyryl)-{AMC}), the result was Active.

System in another series: not listed separately
In words: Metabolic stability of compound in human serum assessed as half life incubated for >10 mins measured after 90 mins by HPLC analysis. It counts as ADME, cell-free.
Details: not given
`CNC(=S)NCCCC[C@H](NC(=O)OCc1ccccc1)C(=O)N[C@@H](Cc1c[nH]c2ccccc12)C(=O)NC(C)C`: the half-life is less than 1 h.

In the next series the target is T1, NAD-dependent protein deacetylase sirtuin-1 (Homo sapiens, UniProt Q96EB6).
T1 sequence (Q96EB6 whole entry): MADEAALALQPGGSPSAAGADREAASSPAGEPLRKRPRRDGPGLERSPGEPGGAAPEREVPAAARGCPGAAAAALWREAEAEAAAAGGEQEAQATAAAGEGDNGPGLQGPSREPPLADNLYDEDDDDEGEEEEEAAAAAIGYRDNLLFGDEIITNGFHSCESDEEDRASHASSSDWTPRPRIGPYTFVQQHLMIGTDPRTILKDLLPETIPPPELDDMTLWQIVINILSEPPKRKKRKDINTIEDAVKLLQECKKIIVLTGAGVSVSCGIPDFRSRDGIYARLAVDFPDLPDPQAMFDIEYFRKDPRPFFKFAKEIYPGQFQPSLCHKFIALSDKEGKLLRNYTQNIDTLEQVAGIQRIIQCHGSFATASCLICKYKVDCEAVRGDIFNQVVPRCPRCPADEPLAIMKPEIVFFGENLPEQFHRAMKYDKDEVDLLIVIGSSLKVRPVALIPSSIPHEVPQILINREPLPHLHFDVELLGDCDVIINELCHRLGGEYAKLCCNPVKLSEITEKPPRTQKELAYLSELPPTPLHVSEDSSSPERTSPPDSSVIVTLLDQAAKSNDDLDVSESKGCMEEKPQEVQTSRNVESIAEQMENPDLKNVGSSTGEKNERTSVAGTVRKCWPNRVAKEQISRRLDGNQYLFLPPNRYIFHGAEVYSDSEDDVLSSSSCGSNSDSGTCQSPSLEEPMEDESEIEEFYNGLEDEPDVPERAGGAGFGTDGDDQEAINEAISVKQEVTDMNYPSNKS
In words: Inhibition of human recombinant N-terminal GST-tagged SIRT1 (193 to 741 residues) expressed in Escherichia coli using Ac-Gln-Pro-Lys-Lys(Ac)-AMC (oxo-10) as substrate by fluorescence assay.
Details: not given
Turning to `CCCCNC(=S)NCCCC[C@H](NC(=O)OCc1ccccc1)C(=O)N[C@@H](Cc1c[nH]c2ccccc12)C(=O)NC(C)C`, the 50% inhibitory concentration (IC50) was 1130 nM.

The next series deals with T2, NAD-dependent protein deacetylase sirtuin-1 (Homo sapiens) (UniProt Q96EB6).
T2 sequence (whole entry): T1 sequence (Q96EB6 whole entry)
In words: Inhibition of human N-terminal GST-tagged SIRT1 (193 to 741 residues) expressed in Escherichia coli preincubated with NAD+ for 30 mins using Ac-Gln-Pro-Lys-Lys(Ac)-AMC (oxo-10) as substrate at 1 to 100 uM measured after 90 mins by fluorescence assay. Conditions: dose microM 1-100, time 120.0 min. A digest of the protocol:
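Recombinant SIRT1 (100 nM) preincubated 30 min with compound, either with or without NAD+ (500 μM), before the fluorogenic deacetylation read-out. Single-dose %-inhibition. Two independent experiments in duplicate, standard deviation.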
Regarding `CCCCNC(=S)NCCCC[C@H](NC(=O)OCc1ccccc1)C(=O)N[C@@H](Cc1c[nH]c2ccccc12)C(=O)NC(C)C`, the inhibition result is “Active”.

For the compound `NC(=O)C1CCCc2c1[nH]c1ccc(Cl)cc21` (configuration not stated), the inhibition result is “inactive”.

In the case of `CNC(=S)NCCCC[C@H](NC(=O)OCc1ccccc1)C(=O)N[C@@H](Cc1c[nH]c2ccccc12)C(=O)NC(C)C`, the inhibition entry was “Active”.

The next series has as its target T3, NAD-dependent protein deacetylase sirtuin-3, mitochondrial (Homo sapiens) (UniProt Q9NTG7).
T3 sequence (whole entry): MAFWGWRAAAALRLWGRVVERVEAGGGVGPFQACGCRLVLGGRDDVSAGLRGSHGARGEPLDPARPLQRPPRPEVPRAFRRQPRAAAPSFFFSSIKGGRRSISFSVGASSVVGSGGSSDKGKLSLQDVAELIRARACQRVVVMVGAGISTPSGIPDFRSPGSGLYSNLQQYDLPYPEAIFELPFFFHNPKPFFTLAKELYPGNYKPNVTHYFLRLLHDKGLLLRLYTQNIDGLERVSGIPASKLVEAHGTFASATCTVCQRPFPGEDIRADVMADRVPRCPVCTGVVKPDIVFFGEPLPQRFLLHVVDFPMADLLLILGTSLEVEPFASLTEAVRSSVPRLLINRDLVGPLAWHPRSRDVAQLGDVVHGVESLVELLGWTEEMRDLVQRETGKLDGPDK
In words: Inhibition of human N-terminal GST-tagged SIRT3 (102 to 399 residues) expressed in Escherichia coli using Ac-Gln-Pro-Lys-Lys(but)-AMC (oxo-12) as substrate at 100 uM by fluorescence assay relative to control.
Details: not given
For `CCCCNC(=S)NCCCC[C@H](NC(=O)OCc1ccccc1)C(=O)N[C@@H](Cc1c[nH]c2ccccc12)C(=O)NC(C)C`, the inhibition was 2%.

Another series deals with T4, NAD-dependent protein deacetylase sirtuin-2 (Homo sapiens, UniProt Q8IXJ6).
T4 sequence (Q8IXJ6 whole entry): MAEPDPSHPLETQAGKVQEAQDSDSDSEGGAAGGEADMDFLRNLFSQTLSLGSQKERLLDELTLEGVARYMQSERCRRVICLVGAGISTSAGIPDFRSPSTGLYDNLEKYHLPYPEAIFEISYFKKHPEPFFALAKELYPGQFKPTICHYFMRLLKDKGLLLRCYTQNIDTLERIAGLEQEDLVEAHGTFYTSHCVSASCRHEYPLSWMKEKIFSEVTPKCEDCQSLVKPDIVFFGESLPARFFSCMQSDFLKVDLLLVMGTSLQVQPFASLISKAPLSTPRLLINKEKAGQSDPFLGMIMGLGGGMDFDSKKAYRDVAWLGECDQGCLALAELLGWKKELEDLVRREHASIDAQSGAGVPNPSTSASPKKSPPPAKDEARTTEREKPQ
Description: Inhibition of human C-terminal His-tagged SIRT2 (50 to 356 residues) expressed in Escherichia coli using Ac-Gln-Pro-Lys-Lys(pro)-AMC (oxo-11) as substrate by fluorescence assay.
Details: not given
Take `CCCCNC(=S)NCCCC[C@H](NC(=O)OCc1ccccc1)C(=O)N[C@@H](Cc1c[nH]c2ccccc12)C(=O)NC(C)C`: the midpoint of inhibition, the IC50, lay at 1400 nM.

The target in another series is T5, NAD-dependent protein deacetylase sirtuin-2 (Homo sapiens) (UniProt Q8IXJ6).
T5 sequence (whole entry): T4 sequence (Q8IXJ6 whole entry)
In words: Inhibition of human recombinant C-terminal His-tagged SIRT2 (50 to 356 residues) deacetylation activity in presence of substrate and NAD+ incubated for 60 mins measured after 90 mins by fluorescence assay.
Details: not given
The essentials: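 Recombinant SIRT2 (100 nM or 250 nM) incubated with fluorogenic thioacyl or oxo lysine-AMC substrates plus NAD+. Deacylation read by fluorescence. Two independent experiments in duplicate, standard deviation.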
On to `CC(=O)NCCCC[C@H](NC(=O)[C@H](CCCCN)NC(=O)[C@@H]1CCCN1C(=O)[C@H](CCC(N)=O)NC(C)=O)C(=O)Nc1ccc2c(C)cc(=O)oc2c1` (Ac-QPKK(Ac)-{AMC}), for which the inhibition result was “Active”.

For the compound `CCCC(=O)NCCCC[C@H](NC(=O)[C@H](CCCCN)NC(=O)[C@@H]1CCCN1C(=O)[C@H](CCC(N)=O)NC(C)=O)C(=O)Nc1ccc2c(C)cc(=O)oc2c1` (Ac-QPKK(Butyryl)-{AMC}), the inhibition entry was “Active”.

System in a further series: not listed separately
Description: Metabolic stability of compound in human serum assessed as drug degradation incubated for >10 mins measured after 90 mins by HPLC analysis. The format is ADME, cell-free. The note with it: 1.5 h.
Consider `CNC(=S)NCCCC[C@H](NC(=O)OCc1ccccc1)C(=O)N[C@@H](Cc1c[nH]c2ccccc12)C(=O)NC(C)C`, for which the Activity entry is recorded as “Not Active”.

Another series has as its target T2, NAD-dependent protein deacetylase sirtuin-1 (Homo sapiens). In words: Inhibition of SIRT1 in HEK293 cells assessed as increase in p53 acetylation co-treated with TSA at 25 uM for 6 hrs by western blot analysis. It counts as cell-based.
Details: not given
A digest of the protocol: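 HEK293 cells exposed 6 h to compound at 25 μM together with TSA (1 μM). Whole-cell lysates immunoblotted for Ac-p53 (K382) and total p53. Ratio Ac-p53/p53 normalized to DMSO control. Two independent experiments in duplicate, SEM.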
For orientation: Immunoblotting shows a protein as a band on a membrane.
For `Cc1cc(C)nc(SCC(=O)Nc2ncc(Cc3cccc4ccccc34)s2)n1`, the inhibition entry is “inactive”.

Regarding `NC(=O)C1CCCc2c1[nH]c1ccc(Cl)cc21` (configuration not stated), the inhibition result was “Active”.

Take `CNC(=S)NCCCC[C@H](NC(=O)OCc1ccccc1)C(=O)N[C@@H](Cc1c[nH]c2ccccc12)C(=O)NC(C)C`: the inhibition result is “Active”.
